# Source: ChEMBL document CHEMBL3997810, “A Novel Potent Anticancer Compound Optimized from a Natural Oridonin Scaffold Induces Apoptosis and Cell Cycle Arrest through the Mitochondrial Pathway” (J Med Chem, 2017)
# pIC50: −log10 of the molar value. Activity calls are given as the source filed them. The rule behind the calls is not given here.
# Test system: not listed separately
# Test: Antiproliferative activity against human KB/CP4 cells after 48 hrs by MTT assay
# Type: functional, cell-based
# Details: KB/CP4, 48 h
# Summary of the method: (§1)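 Colorimetric MTT assay. KB-3-1, NCI-H460 and Bel-7404 cells were seeded at 4000 cells/well; resistant KB/CP4, NCI-H460/MX20 and Bel-7404/CP20 were seeded at 7000 cells/well. Cells were pre-incubated 24 h at 37 °C, 5% CO2, then exposed to a compound concentration series for 48 h with DMSO ≤0.25%. Absorbance read at 570 nm. Quadruplicate wells, three repeats; means ± SD.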
row,Structure (SMILES),pIC50
1,C=C1C(=O)[C@]23[C@H](OC(=O)/C=C/c4ccccc4OC)[C@H]1CC[C@H]2[C@]12C=CCC(C)(C)[C@H]1[C@H](O)[C@]3(O)OC2,5.34
2,C=C1C(=O)[C@]23[C@H](O)[C@H]1CC[C@H]2[C@@]12CO[C@@]3(O)[C@@H](O)[C@@H]1C(C)(C)C[C@H](Cl)[C@H]2O,5.23
3,C=C1C(=O)[C@]23[C@H](OC(=O)c4ccc(Br)cc4)[C@H]1CC[C@H]2[C@]12C=CCC(C)(C)[C@H]1[C@H](O)[C@]3(O)OC2,5.49

# Test system: MGC-803
# Test: Antiproliferative activity against human MGC803 cells after 72 hrs by MTT assay
# Type: functional, cell-based
# Details: MGC-803, 72 h
# Summary of the method: (§2)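 MGC-803 and MCF-7 cells grown in DMEM (MCF-7 with 1× NEAA); Bel-7402 and K562 grown in RPMI 1640; all media with 10% FBS. Cells seeded at 3500/well, pre-incubated 24 h, then exposed to compounds in fresh medium (DMSO ≤0.25%) for 72 h at 37 °C. MTT read-out at 570 nm. Quadruplicate wells, repeated three times; means ± SD (n = 3).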
row,Structure (SMILES),pIC50
1,C=C1C(=O)[C@]23[C@H](OC(=O)c4c(OC)cccc4OC)[C@H]1CC[C@H]2[C@]12C=CCC(C)(C)[C@H]1[C@H](O)[C@]3(O)OC2,4.67
2,C=C1C(=O)[C@]23[C@H](OC(=O)c4ccnc(Cl)c4)[C@H]1CC[C@H]2[C@]12C=CC(=O)C(C)(C)[C@H]1[C@H](O)[C@]3(O)OC2,5.42
3,C=C1C(=O)[C@]23[C@H](OC(=O)/C=C/c4ccccc4OC)[C@H]1CC[C@H]2[C@]12C=CCC(C)(C)[C@H]1[C@H](O)[C@]3(O)OC2,5.61
4,C=C1C(=O)[C@]23[C@H](O)[C@H]1CC[C@H]2[C@@]12CO[C@@]3(O)[C@@H](O)[C@@H]1C(C)(C)C[C@H](Cl)[C@H]2O,5.50
5,C=C1C(=O)[C@]23[C@H](OC(=O)c4ccc(Br)cc4)[C@H]1CC[C@H]2[C@]12C=CCC(C)(C)[C@H]1[C@H](O)[C@]3(O)OC2,5.70

# Test system: MCF7
# Test: Cytotoxicity against human MCF7 cells at 10 to 50 uM after 24 hrs by LDH assay
# Type: functional, cell-based
# Details: not given
# Summary of the method: (§3)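 Membrane integrity assay on MCF-7 and Bel-7402 cells seeded at ~5 × 10^3 per well for 24 h, then given compounds at 10, 20 or 50 μM. Culture medium collected and assayed with CytoTox-ONE LDH reagent for 10 min, followed by stop solution. Fluorescence read at Ex 560/Em 590 nm. Expressed as percentage of unstimulated cells.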
row,Structure (SMILES),Activity
1,C=C1C(=O)[C@]23[C@H](O)[C@H]1CC[C@H]2[C@@]12CO[C@@]3(O)[C@@H](O)[C@@H]1C(C)(C)C[C@H](Cl)[C@H]2O,inactive

# Test system: K562
# Test: Antiproliferative activity against human K562 cells after 72 hrs by MTT assay
# Type: functional, cell-based
# Details: K562, 72 h
# Summary of the method: as §2
row,Structure (SMILES),pIC50
1,C=C1C(=O)[C@]23[C@H](OC(=O)c4c(OC)cccc4OC)[C@H]1CC[C@H]2[C@]12C=CCC(C)(C)[C@H]1[C@H](O)[C@]3(O)OC2,5.16
2,C=C1C(=O)[C@]23[C@H](OC(=O)c4ccnc(Cl)c4)[C@H]1CC[C@H]2[C@]12C=CC(=O)C(C)(C)[C@H]1[C@H](O)[C@]3(O)OC2,5.53
3,C=C1C(=O)[C@]23[C@H](OC(=O)/C=C/c4ccccc4OC)[C@H]1CC[C@H]2[C@]12C=CCC(C)(C)[C@H]1[C@H](O)[C@]3(O)OC2,6.37
4,C=C1C(=O)[C@]23[C@H](O)[C@H]1CC[C@H]2[C@@]12CO[C@@]3(O)[C@@H](O)[C@@H]1C(C)(C)C[C@H](Cl)[C@H]2O,5.64
5,C=C1C(=O)[C@]23[C@H](OC(=O)c4ccc(Br)cc4)[C@H]1CC[C@H]2[C@]12C=CCC(C)(C)[C@H]1[C@H](O)[C@]3(O)OC2,6.48

# Test system: Bel-7402
# Test: Cytotoxicity against human Bel7402 cells at 10 to 50 uM after 24 hrs by LDH assay
# Type: functional, cell-based
# Details: not given
# Summary of the method: as §3
row,Structure (SMILES),Activity
1,C=C1C(=O)[C@]23[C@H](O)[C@H]1CC[C@H]2[C@@]12CO[C@@]3(O)[C@@H](O)[C@@H]1C(C)(C)C[C@H](Cl)[C@H]2O,inactive

# Test system: not listed separately
# Test: Antiproliferative activity against human NCI-H460/MX20 cells after 48 hrs by MTT assay
# Type: functional, cell-based
# Details: NCI-H460/MX20, 48 h
# Summary of the method: as §1
row,Structure (SMILES),pIC50
1,C=C1C(=O)[C@]23[C@H](OC(=O)/C=C/c4ccccc4OC)[C@H]1CC[C@H]2[C@]12C=CCC(C)(C)[C@H]1[C@H](O)[C@]3(O)OC2,5.26
2,C=C1C(=O)[C@]23[C@H](O)[C@H]1CC[C@H]2[C@@]12CO[C@@]3(O)[C@@H](O)[C@@H]1C(C)(C)C[C@H](Cl)[C@H]2O,4.31
3,C=C1C(=O)[C@]23[C@H](OC(=O)c4ccc(Br)cc4)[C@H]1CC[C@H]2[C@]12C=CCC(C)(C)[C@H]1[C@H](O)[C@]3(O)OC2,5.33

# Test system: MCF7
# Test: Antiproliferative activity against human MCF7 cells after 72 hrs by MTT assay
# Type: functional, cell-based
# Details: MCF7, 72 h
# Summary of the method: as §2
row,Structure (SMILES),pIC50
1,C=C1C(=O)[C@]23[C@H](OC(=O)c4c(OC)cccc4OC)[C@H]1CC[C@H]2[C@]12C=CCC(C)(C)[C@H]1[C@H](O)[C@]3(O)OC2,4.90
2,C=C1C(=O)[C@]23[C@H](OC(=O)c4ccnc(Cl)c4)[C@H]1CC[C@H]2[C@]12C=CC(=O)C(C)(C)[C@H]1[C@H](O)[C@]3(O)OC2,5.29
3,C=C1C(=O)[C@]23[C@H](OC(=O)/C=C/c4ccccc4OC)[C@H]1CC[C@H]2[C@]12C=CCC(C)(C)[C@H]1[C@H](O)[C@]3(O)OC2,6.09
4,C=C1C(=O)[C@]23[C@H](O)[C@H]1CC[C@H]2[C@@]12CO[C@@]3(O)[C@@H](O)[C@@H]1C(C)(C)C[C@H](Cl)[C@H]2O,5.46
5,C=C1C(=O)[C@]23[C@H](OC(=O)c4ccc(Br)cc4)[C@H]1CC[C@H]2[C@]12C=CCC(C)(C)[C@H]1[C@H](O)[C@]3(O)OC2,6.85

# Test system: BEL-7404 tumor cell line
# Test: Antiproliferative activity against human Bel7404 cells after 48 hrs by MTT assay
# Type: functional, cell-based
# Details: BEL-7404, 48 h
# Summary of the method: as §1
row,Structure (SMILES),pIC50
1,C=C1C(=O)[C@]23[C@H](OC(=O)/C=C/c4ccccc4OC)[C@H]1CC[C@H]2[C@]12C=CCC(C)(C)[C@H]1[C@H](O)[C@]3(O)OC2,5.22
2,C=C1C(=O)[C@]23[C@H](O)[C@H]1CC[C@H]2[C@@]12CO[C@@]3(O)[C@@H](O)[C@@H]1C(C)(C)C[C@H](Cl)[C@H]2O,5.16
3,C=C1C(=O)[C@]23[C@H](OC(=O)c4ccc(Br)cc4)[C@H]1CC[C@H]2[C@]12C=CCC(C)(C)[C@H]1[C@H](O)[C@]3(O)OC2,5.27

# Test system: Bel-7402
# Test: Antiproliferative activity against human Bel7402 cells after 72 hrs by MTT assay
# Type: functional, cell-based
# Details: Bel-7402, 72 h
# Summary of the method: as §2
row,Structure (SMILES),pIC50
1,C=C1C(=O)[C@]23[C@H](OC(=O)c4c(OC)cccc4OC)[C@H]1CC[C@H]2[C@]12C=CCC(C)(C)[C@H]1[C@H](O)[C@]3(O)OC2,4.34
2,C=C1C(=O)[C@]23[C@H](OC(=O)c4ccnc(Cl)c4)[C@H]1CC[C@H]2[C@]12C=CC(=O)C(C)(C)[C@H]1[C@H](O)[C@]3(O)OC2,5.48
3,C=C1C(=O)[C@]23[C@H](OC(=O)/C=C/c4ccccc4OC)[C@H]1CC[C@H]2[C@]12C=CCC(C)(C)[C@H]1[C@H](O)[C@]3(O)OC2,5.65
4,C=C1C(=O)[C@]23[C@H](O)[C@H]1CC[C@H]2[C@@]12CO[C@@]3(O)[C@@H](O)[C@@H]1C(C)(C)C[C@H](Cl)[C@H]2O,5.77
5,C=C1C(=O)[C@]23[C@H](OC(=O)c4ccc(Br)cc4)[C@H]1CC[C@H]2[C@]12C=CCC(C)(C)[C@H]1[C@H](O)[C@]3(O)OC2,5.97

# Test system: KB 3-1
# Test: Antiproliferative activity against human KB-3-1 cells after 48 hrs by MTT assay
# Type: functional, cell-based
# Details: KB 3-1, 48 h
# Summary of the method: as §1
row,Structure (SMILES),pIC50
1,C=C1C(=O)[C@]23[C@H](OC(=O)/C=C/c4ccccc4OC)[C@H]1CC[C@H]2[C@]12C=CCC(C)(C)[C@H]1[C@H](O)[C@]3(O)OC2,5.08
2,C=C1C(=O)[C@]23[C@H](O)[C@H]1CC[C@H]2[C@@]12CO[C@@]3(O)[C@@H](O)[C@@H]1C(C)(C)C[C@H](Cl)[C@H]2O,5.18
3,C=C1C(=O)[C@]23[C@H](OC(=O)c4ccc(Br)cc4)[C@H]1CC[C@H]2[C@]12C=CCC(C)(C)[C@H]1[C@H](O)[C@]3(O)OC2,5.24

# Test system: not listed separately
# Test: Selectivity ratio of IC50 for human KB/CP4 cells to IC50 for human KB-3-1 cells
# Details: not given
row,Structure (SMILES),Ratio IC50
1,C=C1C(=O)[C@]23[C@H](OC(=O)/C=C/c4ccccc4OC)[C@H]1CC[C@H]2[C@]12C=CCC(C)(C)[C@H]1[C@H](O)[C@]3(O)OC2,<1
2,C=C1C(=O)[C@]23[C@H](O)[C@H]1CC[C@H]2[C@@]12CO[C@@]3(O)[C@@H](O)[C@@H]1C(C)(C)C[C@H](Cl)[C@H]2O,<1
3,C=C1C(=O)[C@]23[C@H](OC(=O)c4ccc(Br)cc4)[C@H]1CC[C@H]2[C@]12C=CCC(C)(C)[C@H]1[C@H](O)[C@]3(O)OC2,<1

# Test system: not listed separately
# Test: Antiproliferative activity against human BEL7404/CP20 cells after 48 hrs by MTT assay
# Type: functional, cell-based
# Details: BEL7404/CP20, 48 h
# Summary of the method: as §1
row,Structure (SMILES),pIC50
1,C=C1C(=O)[C@]23[C@H](OC(=O)/C=C/c4ccccc4OC)[C@H]1CC[C@H]2[C@]12C=CCC(C)(C)[C@H]1[C@H](O)[C@]3(O)OC2,5.16
2,C=C1C(=O)[C@]23[C@H](O)[C@H]1CC[C@H]2[C@@]12CO[C@@]3(O)[C@@H](O)[C@@H]1C(C)(C)C[C@H](Cl)[C@H]2O,5.22
3,C=C1C(=O)[C@]23[C@H](OC(=O)c4ccc(Br)cc4)[C@H]1CC[C@H]2[C@]12C=CCC(C)(C)[C@H]1[C@H](O)[C@]3(O)OC2,5.22

# Test system: NCI-H460
# Test: Antiproliferative activity against human NCI-H460 cells after 48 hrs by MTT assay
# Type: functional, cell-based
# Details: NCI-H460, 48 h
# Summary of the method: as §1
row,Structure (SMILES),pIC50
1,C=C1C(=O)[C@]23[C@H](OC(=O)/C=C/c4ccccc4OC)[C@H]1CC[C@H]2[C@]12C=CCC(C)(C)[C@H]1[C@H](O)[C@]3(O)OC2,5.27
2,C=C1C(=O)[C@]23[C@H](O)[C@H]1CC[C@H]2[C@@]12CO[C@@]3(O)[C@@H](O)[C@@H]1C(C)(C)C[C@H](Cl)[C@H]2O,5.06
3,C=C1C(=O)[C@]23[C@H](OC(=O)c4ccc(Br)cc4)[C@H]1CC[C@H]2[C@]12C=CCC(C)(C)[C@H]1[C@H](O)[C@]3(O)OC2,5.27
